Laboratory results from ChEMBL document CHEMBL5058577, “EUbOPEN Chemogenomics Library 2 (Multiplex)” (2022).

System: U2OS
Assay: Multiplex assay against U2OS
Format: toxicity, cell-based
Conditions: human
Method in brief: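 Cells were classed with CellPathfinder machine-learning gating, first as Hoechst high-intensity objects or normal cells, then (normal cells) as healthy, pyknosed or fragmented nuclei, and finally (pyknosed cells) as mitotic or apoptotic. Staining of live cells at seeding used Hoechst33342, BioTracker Green Microtubule Cytoskeleton Dye, MitoTracker Red and Annexin V Alexa Fluor 680, with imaging on a CQ1 microscope at 37°C and 5% CO2 after compound addition. Tubulin, mitochondrial-mass and membrane-permeability phenotypes are per cents of healthy-nucleus cells.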

[1] = 12 h, 1 µM, compound concentration 1 uM, replicate 1
[2] = 12 h, 1 µM, compound concentration 1 uM, replicate 2
[3] = 12 h, 10 µM, compound concentration 10 uM, replicate 1
[4] = 12 h, 10 µM, compound concentration 10 uM, replicate 2
[5] = 24 h, 1 µM, compound concentration 1 uM, replicate 1
[6] = 24 h, 1 µM, compound concentration 1 uM, replicate 2
[7] = 24 h, 10 µM, compound concentration 10 uM, replicate 1
[8] = 24 h, 10 µM, compound concentration 10 uM, replicate 2
[9] = 48 h, 1 µM, compound concentration 1 uM, replicate 1
[10] = 48 h, 1 µM, compound concentration 1 uM, replicate 2
[11] = 48 h, 10 µM, compound concentration 10 uM, replicate 1
[12] = 48 h, 10 µM, compound concentration 10 uM, replicate 2

COc1cc(C(=O)N(CCCc2ccccc2)Cc2ccc(CC(=O)O)cc2)cc(OC)c1C
Population Apoptotic (%) [1]: 95% | Population Fragmented Nuclei (%) [1]: 29% | Population Healthy Nuclei (%) [1]: 60% | Population Hoechst High Intensity Objects (%) [1]: 4% | Population Membrane Permeable-Phenotype (%) [1]: 7% | Population Mitochondria Different-Phenotype (%) [1]: 4% | Population Mitotic Cells (%) [1]: 4% | Population Normal (%) [1]: 95% | Population Pyknosed Nuclei (%) [1]: 10% | Population Tubulin-Different-Phenotype (%) [1]: 4% | Total Cell Count [1]: 228 | Population Apoptotic (%) [2]: 70% | Population Fragmented Nuclei (%) [2]: 23% | Population Healthy Nuclei (%) [2]: 65% | Population Membrane Permeable-Phenotype (%) [2]: 8% | Population Mitochondria Different-Phenotype (%) [2]: 1% | Population Mitotic Cells (%) [2]: 30% | Population Pyknosed Nuclei (%) [2]: 11% | Population Tubulin-Different-Phenotype (%) [2]: 1% | Total Cell Count [2]: 93 | Population Apoptotic (%) [3]: 82% | Population Fragmented Nuclei (%) [3]: 22% | Population Healthy Nuclei (%) [3]: 71% | Population Hoechst High Intensity Objects (%) [3]: 0% | Population Membrane Permeable-Phenotype (%) [3]: 5% | Population Mitochondria Different-Phenotype (%) [3]: 0% | Population Mitotic Cells (%) [3]: 17% | Population Normal (%) [3]: 99% | Population Pyknosed Nuclei (%) [3]: 6% | Population Tubulin-Different-Phenotype (%) [3]: 2% | Total Cell Count [3]: 262 | Population Apoptotic (%) [4]: 100% | Population Fragmented Nuclei (%) [4]: 15% | Population Healthy Nuclei (%) [4]: 79% | Population Hoechst High Intensity Objects (%) [4]: 1% | Population Membrane Permeable-Phenotype (%) [4]: 2% | Population Mitochondria Different-Phenotype (%) [4]: 3% | Population Mitotic Cells (%) [4]: 0% | Population Normal (%) [4]: 98% | Population Pyknosed Nuclei (%) [4]: 4% | Population Tubulin-Different-Phenotype (%) [4]: 4% | Total Cell Count [4]: 171 | Population Apoptotic (%) [5]: 84% | Population Fragmented Nuclei (%) [5]: 29% | Population Healthy Nuclei (%) [5]: 61% | Population Hoechst High Intensity Objects (%) [5]: 2% | Population Membrane Permeable-Phenotype (%) [5]: 7% | Population Mitochondria Different-Phenotype (%) [5]: 6% | Population Mitotic Cells (%) [5]: 15% | Population Normal (%) [5]: 97% | Population Pyknosed Nuclei (%) [5]: 9% | Population Tubulin-Different-Phenotype (%) [5]: 4% | Total Cell Count [5]: 288 | Population Apoptotic (%) [6]: 73% | Population Fragmented Nuclei (%) [6]: 22% | Population Healthy Nuclei (%) [6]: 64% | Population Hoechst High Intensity Objects (%) [6]: 4% | Population Membrane Permeable-Phenotype (%) [6]: 2% | Population Mitochondria Different-Phenotype (%) [6]: 2% | Population Mitotic Cells (%) [6]: 26% | Population Normal (%) [6]: 95% | Population Pyknosed Nuclei (%) [6]: 13% | Population Tubulin-Different-Phenotype (%) [6]: 0% | Total Cell Count [6]: 120 | Population Apoptotic (%) [7]: 94% | Population Fragmented Nuclei (%) [7]: 18% | Population Healthy Nuclei (%) [7]: 76% | Population Hoechst High Intensity Objects (%) [7]: 0% | Population Membrane Permeable-Phenotype (%) [7]: 7% | Population Mitochondria Different-Phenotype (%) [7]: 2% | Population Mitotic Cells (%) [7]: 5% | Population Normal (%) [7]: 99% | Population Pyknosed Nuclei (%) [7]: 5% | Population Tubulin-Different-Phenotype (%) [7]: 3% | Total Cell Count [7]: 318 | Population Apoptotic (%) [8]: 84% | Population Fragmented Nuclei (%) [8]: 12% | Population Healthy Nuclei (%) [8]: 80% | Population Hoechst High Intensity Objects (%) [8]: 2% | Population Mitochondria Different-Phenotype (%) [8]: 5% | Population Mitotic Cells (%) [8]: 15% | Population Normal (%) [8]: 97% | Population Pyknosed Nuclei (%) [8]: 6% | Population Tubulin-Different-Phenotype (%) [8]: 5% | Total Cell Count [8]: 192 | Population Apoptotic (%) [9]: 86% | Population Fragmented Nuclei (%) [9]: 23% | Population Healthy Nuclei (%) [9]: 69% | Population Hoechst High Intensity Objects (%) [9]: 3% | Population Membrane Permeable-Phenotype (%) [9]: 5% | Population Mitochondria Different-Phenotype (%) [9]: 2% | Population Mitotic Cells (%) [9]: 13% | Population Normal (%) [9]: 96% | Population Pyknosed Nuclei (%) [9]: 7% | Population Tubulin-Different-Phenotype (%) [9]: 4% | Total Cell Count [9]: 408 | Population Apoptotic (%) [10]: 78% | Population Fragmented Nuclei (%) [10]: 22% | Population Healthy Nuclei (%) [10]: 64% | Population Hoechst High Intensity Objects (%) [10]: 6% | Population Membrane Permeable-Phenotype (%) [10]: 7% | Population Mitochondria Different-Phenotype (%) [10]: 5% | Population Mitotic Cells (%) [10]: 21% | Population Normal (%) [10]: 93% | Population Pyknosed Nuclei (%) [10]: 12% | Population Tubulin-Different-Phenotype (%) [10]: 6% | Total Cell Count [10]: 159 | Population Apoptotic (%) [11]: 93% | Population Fragmented Nuclei (%) [11]: 18% | Population Healthy Nuclei (%) [11]: 75% | Population Hoechst High Intensity Objects (%) [11]: 1% | Population Membrane Permeable-Phenotype (%) [11]: 4% | Population Mitochondria Different-Phenotype (%) [11]: 2% | Population Mitotic Cells (%) [11]: 6% | Population Normal (%) [11]: 98% | Population Pyknosed Nuclei (%) [11]: 6% | Population Tubulin-Different-Phenotype (%) [11]: 2% | Total Cell Count [11]: 504 | Population Apoptotic (%) [12]: 94% | Population Fragmented Nuclei (%) [12]: 15% | Population Healthy Nuclei (%) [12]: 71% | Population Hoechst High Intensity Objects (%) [12]: 3% | Population Membrane Permeable-Phenotype (%) [12]: 8% | Population Mitochondria Different-Phenotype (%) [12]: 1% | Population Mitotic Cells (%) [12]: 5% | Population Normal (%) [12]: 96% | Population Pyknosed Nuclei (%) [12]: 13% | Population Tubulin-Different-Phenotype (%) [12]: 4% | Total Cell Count [12]: 280
